Tested on: Human immunodeficiency virus 1
Test: Antiviral activity against wild type HIV1 NL4-3 infected in human TZM-bl cells assessed as reduction in viral infection measured after 1 day by luciferase reporter gene assay based luminiscence assay
Type: functional, organism-based
Conditions: Human immunodeficiency virus 1, NL4-3, TZM-bl, 24 h
How it was run: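 TZM-bl cells got a single-round infection with 800 TCID50 of NL4-3 at various compound concentrations, top concentration 100 ng/mL. Luminescence was read 1 day post-infection. EC50 is the concentration giving a 50% decrease in luciferase RLU versus control wells, determined in at least triplicate.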

| SMILES | EC50 |
| --- | --- |
| O=C1Nc2ccc(Cl)cc2[C@@](C#CC2CC2)(C(F)(F)F)O1 [EFAVIRENZ] | 5.2 nM |
| Cc1cc(C#N)cc(C)c1Oc1nc(Nc2ccc(C#N)cc2)ncc1/C=C/C(=O)NCCCN1CCOCC1 | 3.53 nM |
| Cc1cc(C#N)cc(C)c1Oc1nc(Nc2ccc(C#N)cc2)ncc1/C=C/C(N)=O | 5.36 nM |

Next, values leading:

| EC50 | SMILES |
| --- | --- |
| > 160 nM | Cc1cc(C#N)cc(C)c1Oc1nc(Nc2ccc(C#N)cc2)ncc1/C=C/C(=O)NC1CCN(S(=O)(=O)C(F)(F)F)CC1 |
| 14.2 nM | Cc1cc(C#N)cc(C)c1Oc1nc(Nc2ccc(C#N)cc2)ncc1/C=C/C(=O)NC1CCN(S(C)(=O)=O)CC1 |
| 13.6 nM | Cc1cc(C#N)cc(C)c1Oc1nc(Nc2ccc(C#N)cc2)ncc1/C=C/C(=O)NCC1CCN(S(C)(=O)=O)C1 (centres undefined) |

Tested on: not listed separately
Test: Cytotoxicity against human TZM-bl cells assessed as reduction in cell viability measured after 1 day by CytoTox-Glo assay
Type: cell-based
Conditions: not given
How it was run: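 TZM-bl cells were cultured 1 day with various compound concentrations, in parallel with the antiviral assay, top concentration 100 ng/mL. Viable cells were measured by CytoTox-Glo. CC50 is the concentration causing a 50% reduction in cell viability.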

| SMILES | CC50 at 24 h |
| --- | --- |
| Cc1cc(C#N)cc(C)c1Oc1nc(Nc2ccc(C#N)cc2)ncc1/C=C/C(=O)NC1CCN(S(=O)(=O)C(F)(F)F)CC1 | > 160 nM |
| O=C1Nc2ccc(Cl)cc2[C@@](C#CC2CC2)(C(F)(F)F)O1 [EFAVIRENZ] | > 6300 nM |
| Cc1cc(C#N)cc(C)c1Oc1nc(Nc2ccc(C#N)cc2)ncc1/C=C/C(=O)NCCCN1CCOCC1 | > 186 nM |
| Cc1cc(C#N)cc(C)c1Oc1nc(Nc2ccc(C#N)cc2)ncc1/C=C/C(=O)NC1CCN(S(C)(=O)=O)CC1 | > 175 nM |
| Cc1cc(C#N)cc(C)c1Oc1nc(Nc2ccc(C#N)cc2)ncc1/C=C/C(N)=O | > 243 nM |
| Cc1cc(C#N)cc(C)c1Oc1nc(Nc2ccc(C#N)cc2)ncc1/C=C/C(=O)NCC1CCN(S(C)(=O)=O)C1 (centres undefined) | > 175 nM |

Tested on: not listed separately
Test: Selectivity index, ratio of CC50 for human TZM-bl cells to EC50 for wild type HIV1 NL4-3 infected in human TZM-bl cells
Type: toxicity, cell-based
Conditions: read-out: Ratio CC50/EC50
How it was run: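 Selectivity index is CC50/EC50, with both values from the TZM-bl assays: NL4-3 single-round luciferase infection and CytoTox-Glo viability, each over 1 day.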

| SMILES | selectivity ratio |
| --- | --- |
| Cc1cc(C#N)cc(C)c1Oc1nc(Nc2ccc(C#N)cc2)ncc1/C=C/C(=O)NC1CCN(S(=O)(=O)C(F)(F)F)CC1 | > 1 |
| O=C1Nc2ccc(Cl)cc2[C@@](C#CC2CC2)(C(F)(F)F)O1 [EFAVIRENZ] | > 1210 |
| Cc1cc(C#N)cc(C)c1Oc1nc(Nc2ccc(C#N)cc2)ncc1/C=C/C(=O)NCCCN1CCOCC1 | > 53 |
| Cc1cc(C#N)cc(C)c1Oc1nc(Nc2ccc(C#N)cc2)ncc1/C=C/C(=O)NC1CCN(S(C)(=O)=O)CC1 | > 12 |
| Cc1cc(C#N)cc(C)c1Oc1nc(Nc2ccc(C#N)cc2)ncc1/C=C/C(N)=O | > 45 |
| Cc1cc(C#N)cc(C)c1Oc1nc(Nc2ccc(C#N)cc2)ncc1/C=C/C(=O)NCC1CCN(S(C)(=O)=O)C1 (centres undefined) | > 13 |

Tested on: Human immunodeficiency virus 1
Test: Antiviral activity against wild type HIV-1 3B infected in human MT4 cells assessed as inhibition of virus-induced cytopathic effect measured after 5 days by MTT assay
Type: functional, organism-based
Conditions: Human immunodeficiency virus 1, 3B, MT4, 120 h
How it was run: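 MT-4 cells at 6 × 10^5 cells/mL were infected with virus stock at 100–300 CCID50 in the presence of serial 5-fold compound dilutions, in triplicate wells. Viability was read by MTT reduction 5 days after infection, with absorbance at 540 and 690 nm and the median OD of three wells used. EC50 is the concentration giving 50% protection from viral cytopathicity.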

| SMILES | EC50 |
| --- | --- |
| O=C1Nc2ccc(Cl)cc2[C@@](C#CC2CC2)(C(F)(F)F)O1 [EFAVIRENZ] | 2.5 nM |
| Cc1cc(C#N)cc(C)c1Oc1nc(Nc2ccc(C#N)cc2)ncc1/C=C/C(=O)NCCCN1CCOCC1 | 10.5 nM |

Tested on: not listed separately
Test: Cytotoxicity against human MT4 cells assessed as reduction in cell viability measured after 5 days by MTT assay
Type: cell-based
Conditions: time 5 day
How it was run: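 Mock-infected MT-4 cells (6 × 10^5 cells/mL) were run in parallel with the infected wells, under serial 5-fold compound dilutions in triplicate. MTT viability was read after 5 days and the median OD of three wells used. CC50 is the concentration that reduced OD540 of the mock-infected cells by 50%.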

| SMILES | CC50 at 120 h |
| --- | --- |
| O=C1Nc2ccc(Cl)cc2[C@@](C#CC2CC2)(C(F)(F)F)O1 [EFAVIRENZ] | > 6300 nM |
| Cc1cc(C#N)cc(C)c1Oc1nc(Nc2ccc(C#N)cc2)ncc1/C=C/C(=O)NCCCN1CCOCC1 | 23000 nM |

Tested on: not listed separately
Test: Selectivity index, ratio of CC50 for human MT4 cells to EC50 for wild type HIV-1 3B infected in human MT4 cells
Type: toxicity, cell-based
Conditions: read-out: Ratio CC50/EC50

| SMILES | selectivity ratio |
| --- | --- |
| O=C1Nc2ccc(Cl)cc2[C@@](C#CC2CC2)(C(F)(F)F)O1 [EFAVIRENZ] | > 2570 |
| Cc1cc(C#N)cc(C)c1Oc1nc(Nc2ccc(C#N)cc2)ncc1/C=C/C(=O)NCCCN1CCOCC1 | 2200 |

Tested on: Human immunodeficiency virus 1
Test: Antiviral activity against HIV-1 harboring reverse transcriptase L100I mutant infected in human MT4 cells assessed as inhibition of virus induced cytopathic effect measured after 5 days by MTT assay
Type: functional, organism-based
Conditions: Human immunodeficiency virus 1, MT4, 120 h
How it was run: (§1)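 MT-4 cells, exponentially growing, resuspended at 6 × 10^5 cells/mL and infected with the mutant HIV-1 stock at 100–300 CCID50. Compounds were added as 5-fold serial dilutions, in triplicate wells, alongside mock-infected wells. After 5 days, viability was read by MTT reduction at 540 and 690 nm using the median OD of three wells. EC50 is the concentration giving 50% protection from viral cytopathogenicity.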

| SMILES | EC50 |
| --- | --- |
| O=C1Nc2ccc(Cl)cc2[C@@](C#CC2CC2)(C(F)(F)F)O1 [EFAVIRENZ] | 30.8 nM |
| Cc1cc(C#N)cc(C)c1Oc1nc(Nc2ccc(C#N)cc2)ncc1/C=C/C(=O)NCCCN1CCOCC1 | 254 nM |

Tested on: Human immunodeficiency virus 1
Test: Antiviral activity against HIV-1 harboring reverse transcriptase K103N mutant infected in human MT4 cells assessed as inhibition of virus induced cytopathic effect measured after 5 days by MTT assay
Type: functional, organism-based
Conditions: Human immunodeficiency virus 1, MT4, 120 h
How it was run: as §1

| SMILES | EC50 |
| --- | --- |
| O=C1Nc2ccc(Cl)cc2[C@@](C#CC2CC2)(C(F)(F)F)O1 [EFAVIRENZ] | 63.7 nM |
| Cc1cc(C#N)cc(C)c1Oc1nc(Nc2ccc(C#N)cc2)ncc1/C=C/C(=O)NCCCN1CCOCC1 | 22 nM |

Tested on: Human immunodeficiency virus 1
Test: Antiviral activity against HIV-1 harboring reverse transcriptase Y181C mutant infected in human MT4 cells assessed as inhibition of virus induced cytopathic effect measured after 5 days by MTT assay
Type: functional, organism-based
Conditions: Human immunodeficiency virus 1, MT4, 120 h
How it was run: as §1

| SMILES | EC50 |
| --- | --- |
| O=C1Nc2ccc(Cl)cc2[C@@](C#CC2CC2)(C(F)(F)F)O1 [EFAVIRENZ] | 5.2 nM |
| Cc1cc(C#N)cc(C)c1Oc1nc(Nc2ccc(C#N)cc2)ncc1/C=C/C(=O)NCCCN1CCOCC1 | 124 nM |

Tested on: Human immunodeficiency virus 1
Test: Antiviral activity against HIV-1 harboring reverse transcriptase Y188L mutant infected in human MT4 cells assessed as inhibition of virus induced cytopathic effect measured after 5 days by MTT assay
Type: functional, organism-based
Conditions: Human immunodeficiency virus 1, MT4, 120 h
How it was run: as §1

| SMILES | EC50 |
| --- | --- |
| O=C1Nc2ccc(Cl)cc2[C@@](C#CC2CC2)(C(F)(F)F)O1 [EFAVIRENZ] | 148 nM |
| Cc1cc(C#N)cc(C)c1Oc1nc(Nc2ccc(C#N)cc2)ncc1/C=C/C(=O)NCCCN1CCOCC1 | 212 nM |

Tested on: Human immunodeficiency virus 1
Test: Antiviral activity against HIV-1 harboring reverse transcriptase E138K mutant infected in human MT4 cells assessed as inhibition of virus induced cytopathic effect measured after 5 days by MTT assay
Type: functional, organism-based
Conditions: Human immunodeficiency virus 1, MT4, 120 h
How it was run: as §1

| SMILES | EC50 |
| --- | --- |
| O=C1Nc2ccc(Cl)cc2[C@@](C#CC2CC2)(C(F)(F)F)O1 [EFAVIRENZ] | 5.7 nM |
| Cc1cc(C#N)cc(C)c1Oc1nc(Nc2ccc(C#N)cc2)ncc1/C=C/C(=O)NCCCN1CCOCC1 | 22.6 nM |

Tested on: Human immunodeficiency virus 1
Test: Antiviral activity against HIV-1 harboring reverse transcriptase F227L/V106A mutant infected in human MT4 cells assessed as inhibition of virus induced cytopathic effect measured after 5 days by MTT assay
Type: functional, organism-based
Conditions: Human immunodeficiency virus 1, MT4, 120 h
How it was run: as §1

| SMILES | EC50 |
| --- | --- |
| O=C1Nc2ccc(Cl)cc2[C@@](C#CC2CC2)(C(F)(F)F)O1 [EFAVIRENZ] | 169 nM |
| Cc1cc(C#N)cc(C)c1Oc1nc(Nc2ccc(C#N)cc2)ncc1/C=C/C(=O)NCCCN1CCOCC1 | 443 nM |

Tested on: Human immunodeficiency virus 1
Test: Antiviral activity against HIV-1 harboring reverse transcriptase RES056 mutant infected in human MT4 cells assessed as inhibition of virus induced cytopathic effect measured after 5 days by MTT assay
Type: functional, organism-based
Conditions: Human immunodeficiency virus 1, MT4, 120 h
How it was run: as §1

| SMILES | EC50 |
| --- | --- |
| O=C1Nc2ccc(Cl)cc2[C@@](C#CC2CC2)(C(F)(F)F)O1 [EFAVIRENZ] | 273 nM |
| Cc1cc(C#N)cc(C)c1Oc1nc(Nc2ccc(C#N)cc2)ncc1/C=C/C(=O)NCCCN1CCOCC1 | 1210 nM |

Tested on: not listed separately
Test: Antiviral activity against HIV-2 ROD infected in human MT4 cells assessed as protection against virus-induced cytopathic effect measured after 5 days by MTT assay
Conditions: Human immunodeficiency virus 2, ISOLATE ROD, MT4, 120 h

| SMILES | EC50 |
| --- | --- |
| Cc1cc(C#N)cc(C)c1Oc1nc(Nc2ccc(C#N)cc2)ncc1/C=C/C(=O)NCCCN1CCOCC1 | > 23000 nM |
